# Measurements collected from several papers.
# Lines come from different studies, so protocols differ.
# Cell line: RPMI-8226
# Observed: cell growth or viability
SMILES,assay,setting,endpoint,value
CCC[C@H](Nc1nc(-c2ccc(NC(=O)NCC)c(OC)c2)ncc1C)c1cccnc1,fluorescence,72 h,IC50,18.3 nM
O=C(Nc1cccc(-c2nc(NC(P(=O)(O)O)P(=O)(O)O)c3ccsc3n2)c1)c1ccc(C(F)(F)F)cc1,MTS,72 h,EC50,710 nM
CC[C@]1(O)C[C@H]2CN(CCc3c([nH]c4ccccc34)[C@@](C(=O)OC)(c3cc4c(cc3OC)N(C=O)[C@H]3[C@@](O)(C(=O)OC)[C@H](OC(C)=O)[C@]5(CC)C=CCN6CC[C@]43[C@@H]65)C2)C1,fluorescence,72 h,IC50,17.9 nM
COc1ccc(C(=O)/C=C/c2ccc(Cl)c(Cl)c2)cc1S(N)(=O)=O,SRB,10 µM,inhibition,107%
CC(C)C[C@H](NC(=O)[C@H](Cc1ccccc1)NC(=O)c1cnccn1)B(O)O,ATP luminescence,,IC50,3.5 nM
N[C@@H]1CCCN(c2c(/C=C3\SC(=O)NC3=O)cccc2-c2ccccc2)C1,thymidine uptake,,GI50,2630 nM
COc1ccc(C(=O)Nc2cccc(-c3nc(NC(P(=O)(O)O)P(=O)(O)O)c4ccsc4n3)c2)cc1F,MTS,72 h,EC50,460 nM
C=CC(=O)N1CCC[C@@H](n2nc(-c3ccc(Oc4ccccc4)cc3)c3c(N)ncnc32)C1,,48 h,GI50,> 10000 nM
Cc1cc(C)n(C(=S)[S][Au][PH](CCCCCC[PH]([Au][S]C(=S)n2nc(C)cc2C)(c2ccccc2)c2ccccc2)(c2ccccc2)c2ccccc2)n1,,,GI50,140 nM
CC(C)C[C@H](NC(=O)[C@H](Cc1ccccc1)NC(=O)c1cnccn1)B(O)O,ATP luminescence,,EC50,3.9 nM
COc1cc(Nc2nccc(-c3cnn4nc(OC)ccc34)n2)cc(C(F)(F)F)c1,ATP luminescence,,IC50,220 nM
COc1cccc(Oc2ccccc2NC(=O)CNC(=O)c2cccc3ccccc23)c1,SRB,48 h,GI50,955 nM
COc1ccc(C(=O)/C=C/c2c(F)cccc2Cl)cc1S(N)(=O)=O,SRB,10 µM,inhibition,110%
